Measured values reported in article PMC3169095 (Biochemistry, 2011).

Assays:
Type in all cases: cell-based
[1] = biological target: T1, Piezo1 (Mus musculus, UniProt E2JF22); test: Outside-out patch recording of pressure-evoked Piezo1 currents
[2] = biological target: T1, Piezo1; conditions: 3.0 μM; Piezo1 in HEK293 cells; n=3 S.D.; SD
[3] = test system: TREK-1; test: Outside-out patch recording of mechanosensitive TREK-1 currents; conditions: extracellular peptide; outside-out patches of cells transfected with TREK-1
Method in brief: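 HEK293 cells transfected with TREK-1 plasmid (250 ng, FuGENE) were recorded 24-48 h later in outside-out patches at room temperature. Extracellular (mM): 145 NaCl, 5 KCl, 3 MgCl2, 10 HEPES, 0.1 CaCl2, pH 7.3. Internal: 133 KCl, 10 HEPES, 5 EGTA, 3 MgCl2. Pressure pulses came from a high-speed pressure clamp. D and L peptide forms were perfused. Sampling was 10 kHz, filtered at 2 kHz.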

T1 sequence (E2JF22 whole entry): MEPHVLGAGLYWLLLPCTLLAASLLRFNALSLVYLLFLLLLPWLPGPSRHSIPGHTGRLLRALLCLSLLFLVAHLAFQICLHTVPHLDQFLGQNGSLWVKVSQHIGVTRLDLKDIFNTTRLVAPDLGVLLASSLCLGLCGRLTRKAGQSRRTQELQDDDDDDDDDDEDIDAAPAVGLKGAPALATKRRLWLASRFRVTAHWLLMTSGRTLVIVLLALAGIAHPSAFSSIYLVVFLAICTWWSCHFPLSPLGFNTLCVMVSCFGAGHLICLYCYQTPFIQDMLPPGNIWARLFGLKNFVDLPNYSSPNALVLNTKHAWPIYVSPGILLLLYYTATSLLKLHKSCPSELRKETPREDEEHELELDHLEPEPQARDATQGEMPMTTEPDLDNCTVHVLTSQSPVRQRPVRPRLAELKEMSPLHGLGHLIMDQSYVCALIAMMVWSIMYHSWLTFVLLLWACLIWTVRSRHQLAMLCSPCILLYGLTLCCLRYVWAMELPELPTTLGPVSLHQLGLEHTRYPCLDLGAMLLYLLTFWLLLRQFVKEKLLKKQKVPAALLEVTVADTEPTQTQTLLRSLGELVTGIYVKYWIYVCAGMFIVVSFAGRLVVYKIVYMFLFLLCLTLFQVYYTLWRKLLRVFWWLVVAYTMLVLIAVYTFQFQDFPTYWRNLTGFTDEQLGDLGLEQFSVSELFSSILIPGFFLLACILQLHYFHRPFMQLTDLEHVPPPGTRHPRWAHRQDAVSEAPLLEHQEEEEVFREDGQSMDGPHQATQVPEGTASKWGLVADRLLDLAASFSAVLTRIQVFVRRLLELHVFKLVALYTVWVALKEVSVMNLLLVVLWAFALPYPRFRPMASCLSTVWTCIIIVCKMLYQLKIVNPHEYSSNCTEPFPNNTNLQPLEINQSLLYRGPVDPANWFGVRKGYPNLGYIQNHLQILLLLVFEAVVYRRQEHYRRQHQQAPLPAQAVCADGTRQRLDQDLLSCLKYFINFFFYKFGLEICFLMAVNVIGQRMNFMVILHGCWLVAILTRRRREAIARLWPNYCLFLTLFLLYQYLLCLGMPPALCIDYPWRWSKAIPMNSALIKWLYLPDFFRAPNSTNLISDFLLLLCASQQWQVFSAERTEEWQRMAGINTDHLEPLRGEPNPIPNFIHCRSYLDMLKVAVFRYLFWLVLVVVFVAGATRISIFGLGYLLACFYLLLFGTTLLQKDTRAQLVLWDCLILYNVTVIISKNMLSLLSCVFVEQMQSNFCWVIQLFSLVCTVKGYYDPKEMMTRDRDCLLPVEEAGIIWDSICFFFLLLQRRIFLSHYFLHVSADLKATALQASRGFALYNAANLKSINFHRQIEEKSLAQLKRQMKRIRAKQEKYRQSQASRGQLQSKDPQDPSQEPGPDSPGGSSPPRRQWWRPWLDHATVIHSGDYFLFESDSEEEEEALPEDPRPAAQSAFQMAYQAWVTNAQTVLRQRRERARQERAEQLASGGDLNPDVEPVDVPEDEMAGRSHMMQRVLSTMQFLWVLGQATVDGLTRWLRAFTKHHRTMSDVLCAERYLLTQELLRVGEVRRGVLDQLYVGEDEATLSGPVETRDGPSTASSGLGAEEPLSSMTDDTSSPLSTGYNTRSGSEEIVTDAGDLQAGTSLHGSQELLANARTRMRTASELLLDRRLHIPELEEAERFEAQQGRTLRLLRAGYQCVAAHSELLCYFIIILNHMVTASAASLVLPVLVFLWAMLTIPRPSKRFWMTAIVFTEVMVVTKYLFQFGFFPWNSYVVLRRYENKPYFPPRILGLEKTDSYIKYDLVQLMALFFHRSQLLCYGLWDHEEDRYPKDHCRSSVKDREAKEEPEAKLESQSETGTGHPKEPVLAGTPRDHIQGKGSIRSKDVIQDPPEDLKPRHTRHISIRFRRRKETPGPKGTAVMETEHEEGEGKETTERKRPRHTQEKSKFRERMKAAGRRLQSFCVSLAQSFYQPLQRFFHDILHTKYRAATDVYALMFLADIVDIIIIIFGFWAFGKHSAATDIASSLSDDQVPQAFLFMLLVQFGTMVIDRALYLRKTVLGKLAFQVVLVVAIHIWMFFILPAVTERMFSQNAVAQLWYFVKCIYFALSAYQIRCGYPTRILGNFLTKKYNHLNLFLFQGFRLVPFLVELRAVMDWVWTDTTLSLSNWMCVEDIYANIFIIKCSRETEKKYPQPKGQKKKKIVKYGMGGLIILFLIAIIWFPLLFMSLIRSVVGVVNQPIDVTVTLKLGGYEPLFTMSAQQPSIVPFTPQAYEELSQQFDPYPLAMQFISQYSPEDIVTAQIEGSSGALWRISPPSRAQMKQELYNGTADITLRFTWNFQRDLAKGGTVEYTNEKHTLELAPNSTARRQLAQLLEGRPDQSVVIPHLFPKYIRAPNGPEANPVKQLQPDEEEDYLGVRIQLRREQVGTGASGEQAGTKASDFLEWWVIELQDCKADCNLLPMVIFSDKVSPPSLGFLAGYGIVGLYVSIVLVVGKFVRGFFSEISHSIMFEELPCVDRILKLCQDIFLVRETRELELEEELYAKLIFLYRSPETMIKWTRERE

| Compound | mode of inhibition of Piezo1 ([1]; 1 mM applied for 90 seconds to resting outside-out patches, Figure S2 B) | inhibition of whole cell mechanosensitive currents [2] | inhibition of TREK-1 mechanosensitive currents [3] | inhibition of peak currents ([1]; outside-out patches, 2.5 μM, n=5, Figure 1C, normalized data) |
| --- | --- | --- | --- | --- |
| [H]/N=C(/N)N[C@H]1[C@H](O)[C@@H](O)[C@H](O[C@@H]2O[C@@H](C)[C@](O)(C=O)[C@H]2O[C@@H]2O[C@@H](CO)[C@H](O)[C@@H](O)[C@@H]2NC)[C@@H](N/C(N)=N\[H])[C@@H]1O [streptomycin] | open channel blocker | – | – | – |
| D-GsMTx4 | – | 70±6% | no inhibition | 29 ± 9% |
